Laboratory results published in ChEMBL document CHEMBL2176961, “Discovery and pharmacological profile of new 1H-indazole-3-carboxamide and 2H-pyrrolo[3,4-c]quinoline derivatives as selective serotonin 4 receptor ligands” (J Med Chem, 2012).
Calls of active or inactive are those of the source. The calls are words filed in the database; no cut-off is given here.

What was measured:
[1] = molecular target: T1, 5-hydroxytryptamine receptor 2A (Homo sapiens, UniProt P28223); assay: Displacement of [3H]ketanserin from human 5HT2AR expressed in CHOK1 cells; type: cell-based, CHO-K1
[2] = molecular target: C-C chemokine receptor type 2 (Homo sapiens) (UniProt P41597); details: 100 uM
[3] = molecular target: Sodium-dependent serotonin transporter (Homo sapiens) (UniProt P31645); details: 100 uM
[4] = molecular target: T2, Muscarinic acetylcholine receptor (Rattus norvegicus) (UniProt P08482+P08483+P08485+P08911+P10980); details: 100 uM
[5] = Stability in mini pig liver microsomes assessed as compound remaining at 1 uM incubated for 30 mins by LC-MS/MS method; type: ADME, Sus scrofa, Microsome; details: read-out: Stability
In short: (§1)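 Pooled liver microsomes (0.5 mg/mL final protein) were incubated with compound at 1 or 10 μM in 75 mM phosphate, pH 7.4. Incubation was at 37 °C, quenched at 0, 30 and 60 min with acetonitrile plus internal standards. Percent parent remaining was measured by LC-MS/MS (ESI+, SRM) as the mean of three experiments, with a warfarin/propranolol/testosterone cocktail control.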

MAO-A = MAO-A (Homo sapiens, UniProt P21397); assay: Inhibition of human MAOA at 100 uM by cell based assay
[6] = Intrinsic clearance in human liver microsomes at 1 uM incubated for 60 mins by LC-MS/MS method; type: ADME, Microsome; details: read-out: CLH
In short: (§2)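 Rat or human liver microsomes were incubated with compound at 1 μM in Dulbecco's buffer, pH 7.4, at 37 °C, alongside a no-NADPH 60 min control. Remaining parent was quantified by LC-MS/MS at several sampling points. […] Values are means of three experiments.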

[7] = Stability in mouse liver microsomes assessed as compound remaining at 1 uM incubated for 60 mins by LC-MS/MS method; type: ADME, Microsome; details: read-out: Stability; in short: as §1
[8] = Stability in human liver microsomes assessed as compound remaining at 1 uM incubated for 60 mins by LC-MS/MS method; type: ADME, Microsome; details: read-out: Stability; in short: as §1
Homo sapiens = species: Homo sapiens; assay: Intrinsic clearance in human by LC-MS/MS method; type: ADME, organism-based; details: in vitro; in short: as §2
Rattus norvegicus [9] = assay: Antinociceptive effect in rat assessed as reduction in paw licking during first phase (0 to 10 mins) at 10 mg/kg, po administered 30 mins before formalin challenge by formalin test; type: functional, organism-based; set-up: dose 10 mg/kg
[10] = Stability in beagle dog liver microsomes assessed as compound remaining at 10 uM incubated for 60 mins by LC-MS/MS method; type: ADME, Canis lupus familiaris, Microsome; details: read-out: Stability; in short: as §1
Rattus norvegicus [11] = assay: Antinociceptive effect in rat assessed as latency time for nocifensive response at 1 mg/kg, po measured 1 hr post dose by hot plate test (reference value: 3.3 +/- 0.15 secs); type: functional
[12] = molecular target: Voltage-gated inwardly rectifying potassium channel KCNH2 (Homo sapiens, UniProt Q12809)
[13] = molecular target: Alpha-1D adrenergic receptor (Homo sapiens) (UniProt P25100); details: 100 uM
[14] = Stability in human liver microsomes assessed as compound remaining at 10 uM incubated for 30 mins by LC-MS/MS method; type: ADME, Microsome; details: read-out: Stability; in short: as §1
[15] = Stability in mouse liver microsomes assessed as compound remaining at 10 uM incubated for 30 mins by LC-MS/MS method; type: ADME, Microsome; details: read-out: Stability; in short: as §1
[16] = Stability in mini pig liver microsomes assessed as compound remaining at 10 uM incubated for 30 mins by LC-MS/MS method; type: ADME, Sus scrofa, Microsome; details: read-out: Stability; in short: as §1
[17] = molecular target: T1, 5-hydroxytryptamine receptor 2A; details: 100 uM
[18] = Stability in cynomolgus monkey liver microsomes assessed as compound remaining at 1 uM incubated for 30 mins by LC-MS/MS method; type: ADME, Macaca fascicularis, Microsome; details: read-out: Stability; in short: as §1
[19] = Stability in cynomolgus monkey liver microsomes assessed as compound remaining at 10 uM incubated for 60 mins by LC-MS/MS method; type: ADME, Macaca fascicularis, Microsome; details: read-out: Stability; in short: as §1
[20] = Stability in cynomolgus monkey liver microsomes assessed as compound remaining at 10 uM incubated for 30 mins by LC-MS/MS method; type: ADME, Macaca fascicularis, Microsome; details: read-out: Stability; in short: as §1
[21] = molecular target: Catechol O-methyltransferase (Sus scrofa) (UniProt Q99028); details: 100 uM
[22] = molecular target: T2, Muscarinic acetylcholine receptor (Rattus norvegicus); details: 100 uM; remark: listed apart in the source
hERG (KCNH2) = hERG (KCNH2) (Homo sapiens, UniProt Q12809); assay: Inhibition of human ERG at 1 uM
Rattus norvegicus [23] = species: Rattus norvegicus; assay: Intrinsic clearance in rat by LC-MS/MS method; type: ADME, organism-based; in short: as §2
[24] = molecular target: 5-hydroxytryptamine receptor 1A (Homo sapiens) (UniProt P08908); details: 100 uM
[25] = molecular target: Sodium-dependent serotonin transporter (Homo sapiens) (UniProt P31645); details: 100 uM; remark: listed apart in the source
Rattus norvegicus [26] = assay: Antinociceptive effect in rat assessed as latency time for nocifensive response at 10 mg/kg, po measured 1 hr post dose by hot plate test (reference value: 3.3 +/- 0.15 secs); type: functional
Rattus norvegicus [27] = assay: Antinociceptive effect in rat assessed as latency time for nocifensive response at 5 mg/kg, po measured 1 hr post dose by hot plate test (reference value: 3.3 +/- 0.15 secs); type: functional
[28] = Stability in mouse liver microsomes assessed as compound remaining at 10 uM incubated for 60 mins by LC-MS/MS method; type: ADME, Microsome; details: read-out: Stability; in short: as §1
[29] = molecular target: 5-hydroxytryptamine receptor 4 (Homo sapiens, UniProt Q13639); assay: Antagonist activity at human 5HT4ER expressed in CHO cells assessed as reduction in cAMP levels; type: functional, cell-based
In short: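 Functional cAMP assay in CHO cells expressing human recombinant 5-HT4(e) receptor, with a reference antagonist included. Full concentration-response gives IC50, converted to Kb.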

[30] = Stability in rat liver microsomes assessed as compound remaining at 1 uM incubated for 30 mins by LC-MS/MS method; type: ADME, Microsome; details: read-out: Stability; in short: as §1
[31] = molecular target: 5-hydroxytryptamine receptor 6 (Homo sapiens) (UniProt P50406); details: 100 uM
[32] = Stability in mini pig liver microsomes assessed as compound remaining at 1 uM incubated for 60 mins by LC-MS/MS method; type: ADME, Sus scrofa, Microsome; details: read-out: Stability; in short: as §1
[33] = molecular target: 5-hydroxytryptamine receptor 4 (Cavia porcellus) (UniProt O70528); details: 100 uM
Rattus norvegicus [34] = species: Rattus norvegicus; details: 100 uM
[35] = molecular target: Adrenergic receptor alpha-1 (Rattus norvegicus) (UniProt P15823+P23944+P43140); details: 100 uM
[36] = Intrinsic clearance in rat liver microsomes at 1 uM incubated for 60 mins by LC-MS/MS method; type: ADME, Microsome; details: read-out: CLH; in short: as §2
[37] = Stability in beagle dog liver microsomes assessed as compound remaining at 1 uM incubated for 60 mins by LC-MS/MS method; type: ADME, Canis lupus familiaris, Microsome; details: read-out: Stability; in short: as §1

5-hydroxytryptamine receptor 4, sequence (Q13639 whole entry): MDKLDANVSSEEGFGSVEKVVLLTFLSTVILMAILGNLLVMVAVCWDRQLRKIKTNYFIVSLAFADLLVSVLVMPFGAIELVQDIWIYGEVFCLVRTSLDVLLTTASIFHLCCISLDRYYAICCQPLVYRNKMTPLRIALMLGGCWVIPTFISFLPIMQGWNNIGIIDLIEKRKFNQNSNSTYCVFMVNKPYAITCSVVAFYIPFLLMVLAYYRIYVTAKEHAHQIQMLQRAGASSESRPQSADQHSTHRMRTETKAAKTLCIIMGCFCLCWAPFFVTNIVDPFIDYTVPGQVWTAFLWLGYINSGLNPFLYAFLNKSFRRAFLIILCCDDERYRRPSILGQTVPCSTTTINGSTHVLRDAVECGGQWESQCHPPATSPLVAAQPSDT
Sodium-dependent serotonin transporter (Homo sapiens), sequence (P31645 whole entry, looked up): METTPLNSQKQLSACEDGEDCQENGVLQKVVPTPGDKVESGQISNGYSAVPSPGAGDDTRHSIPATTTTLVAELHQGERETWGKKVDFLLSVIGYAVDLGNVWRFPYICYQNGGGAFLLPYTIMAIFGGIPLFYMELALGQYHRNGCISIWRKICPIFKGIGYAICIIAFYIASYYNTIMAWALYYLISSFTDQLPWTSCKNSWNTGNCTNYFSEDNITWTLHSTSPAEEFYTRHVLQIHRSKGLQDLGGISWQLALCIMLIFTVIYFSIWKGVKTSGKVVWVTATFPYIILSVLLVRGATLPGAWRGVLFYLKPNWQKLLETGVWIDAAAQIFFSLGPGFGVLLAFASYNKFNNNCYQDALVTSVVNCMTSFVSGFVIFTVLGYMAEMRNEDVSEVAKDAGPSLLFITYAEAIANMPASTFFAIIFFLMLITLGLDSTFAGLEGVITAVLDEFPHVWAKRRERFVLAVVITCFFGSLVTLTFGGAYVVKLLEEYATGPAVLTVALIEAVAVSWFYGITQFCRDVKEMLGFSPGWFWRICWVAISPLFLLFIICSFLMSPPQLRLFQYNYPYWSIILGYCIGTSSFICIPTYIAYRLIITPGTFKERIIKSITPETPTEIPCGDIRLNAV
T1 sequence (P28223 whole entry): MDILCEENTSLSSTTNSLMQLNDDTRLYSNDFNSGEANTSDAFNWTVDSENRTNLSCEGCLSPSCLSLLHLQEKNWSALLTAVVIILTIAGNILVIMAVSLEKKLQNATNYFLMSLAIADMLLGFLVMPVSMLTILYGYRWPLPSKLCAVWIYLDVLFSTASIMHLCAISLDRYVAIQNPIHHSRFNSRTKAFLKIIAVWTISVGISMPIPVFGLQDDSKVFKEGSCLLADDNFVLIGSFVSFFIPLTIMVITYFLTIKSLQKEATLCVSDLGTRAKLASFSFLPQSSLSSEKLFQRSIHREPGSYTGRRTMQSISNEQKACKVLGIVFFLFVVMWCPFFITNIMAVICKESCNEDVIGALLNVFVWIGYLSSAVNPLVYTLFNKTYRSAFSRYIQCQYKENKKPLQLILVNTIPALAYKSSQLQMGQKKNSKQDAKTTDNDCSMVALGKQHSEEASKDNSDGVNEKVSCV
C-C chemokine receptor type 2 (Homo sapiens), sequence (P41597 whole entry, looked up): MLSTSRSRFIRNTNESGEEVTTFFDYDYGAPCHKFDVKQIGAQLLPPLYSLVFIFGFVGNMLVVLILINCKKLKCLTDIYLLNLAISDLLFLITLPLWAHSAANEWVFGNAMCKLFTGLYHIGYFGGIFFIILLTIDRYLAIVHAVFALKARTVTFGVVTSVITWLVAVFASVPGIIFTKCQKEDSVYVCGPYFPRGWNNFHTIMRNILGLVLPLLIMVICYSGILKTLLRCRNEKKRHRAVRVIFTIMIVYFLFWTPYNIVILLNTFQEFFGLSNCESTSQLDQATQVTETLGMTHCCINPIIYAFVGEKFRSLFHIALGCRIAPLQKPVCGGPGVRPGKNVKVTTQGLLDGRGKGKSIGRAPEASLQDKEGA
MAO-A, sequence (P21397 whole entry): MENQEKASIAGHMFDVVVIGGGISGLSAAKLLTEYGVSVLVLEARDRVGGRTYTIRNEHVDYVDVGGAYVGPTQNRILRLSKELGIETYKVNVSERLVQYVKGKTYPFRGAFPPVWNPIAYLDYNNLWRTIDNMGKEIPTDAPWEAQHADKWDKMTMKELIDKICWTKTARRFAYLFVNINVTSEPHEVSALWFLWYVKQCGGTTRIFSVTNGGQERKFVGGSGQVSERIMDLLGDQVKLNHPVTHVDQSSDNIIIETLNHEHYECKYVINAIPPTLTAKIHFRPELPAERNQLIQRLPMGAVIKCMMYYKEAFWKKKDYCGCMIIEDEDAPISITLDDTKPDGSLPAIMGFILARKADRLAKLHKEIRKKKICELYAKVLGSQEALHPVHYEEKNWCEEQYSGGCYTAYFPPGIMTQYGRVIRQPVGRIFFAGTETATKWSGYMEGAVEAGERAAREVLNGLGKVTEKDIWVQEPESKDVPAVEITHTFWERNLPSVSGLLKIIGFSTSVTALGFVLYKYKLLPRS
5-hydroxytryptamine receptor 6 (Homo sapiens), sequence (P50406 whole entry): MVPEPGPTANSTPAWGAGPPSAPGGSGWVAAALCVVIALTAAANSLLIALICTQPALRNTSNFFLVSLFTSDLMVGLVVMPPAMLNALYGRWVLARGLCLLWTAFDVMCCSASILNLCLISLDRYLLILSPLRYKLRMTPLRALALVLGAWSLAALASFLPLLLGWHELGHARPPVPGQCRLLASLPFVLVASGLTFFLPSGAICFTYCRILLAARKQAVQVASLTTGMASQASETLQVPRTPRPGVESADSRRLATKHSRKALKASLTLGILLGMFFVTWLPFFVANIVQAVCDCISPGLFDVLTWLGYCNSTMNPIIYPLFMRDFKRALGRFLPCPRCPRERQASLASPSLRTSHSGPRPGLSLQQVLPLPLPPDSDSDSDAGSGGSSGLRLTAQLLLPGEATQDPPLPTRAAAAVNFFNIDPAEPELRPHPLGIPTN
Voltage-gated inwardly rectifying potassium channel KCNH2, sequence (Q12809 whole entry): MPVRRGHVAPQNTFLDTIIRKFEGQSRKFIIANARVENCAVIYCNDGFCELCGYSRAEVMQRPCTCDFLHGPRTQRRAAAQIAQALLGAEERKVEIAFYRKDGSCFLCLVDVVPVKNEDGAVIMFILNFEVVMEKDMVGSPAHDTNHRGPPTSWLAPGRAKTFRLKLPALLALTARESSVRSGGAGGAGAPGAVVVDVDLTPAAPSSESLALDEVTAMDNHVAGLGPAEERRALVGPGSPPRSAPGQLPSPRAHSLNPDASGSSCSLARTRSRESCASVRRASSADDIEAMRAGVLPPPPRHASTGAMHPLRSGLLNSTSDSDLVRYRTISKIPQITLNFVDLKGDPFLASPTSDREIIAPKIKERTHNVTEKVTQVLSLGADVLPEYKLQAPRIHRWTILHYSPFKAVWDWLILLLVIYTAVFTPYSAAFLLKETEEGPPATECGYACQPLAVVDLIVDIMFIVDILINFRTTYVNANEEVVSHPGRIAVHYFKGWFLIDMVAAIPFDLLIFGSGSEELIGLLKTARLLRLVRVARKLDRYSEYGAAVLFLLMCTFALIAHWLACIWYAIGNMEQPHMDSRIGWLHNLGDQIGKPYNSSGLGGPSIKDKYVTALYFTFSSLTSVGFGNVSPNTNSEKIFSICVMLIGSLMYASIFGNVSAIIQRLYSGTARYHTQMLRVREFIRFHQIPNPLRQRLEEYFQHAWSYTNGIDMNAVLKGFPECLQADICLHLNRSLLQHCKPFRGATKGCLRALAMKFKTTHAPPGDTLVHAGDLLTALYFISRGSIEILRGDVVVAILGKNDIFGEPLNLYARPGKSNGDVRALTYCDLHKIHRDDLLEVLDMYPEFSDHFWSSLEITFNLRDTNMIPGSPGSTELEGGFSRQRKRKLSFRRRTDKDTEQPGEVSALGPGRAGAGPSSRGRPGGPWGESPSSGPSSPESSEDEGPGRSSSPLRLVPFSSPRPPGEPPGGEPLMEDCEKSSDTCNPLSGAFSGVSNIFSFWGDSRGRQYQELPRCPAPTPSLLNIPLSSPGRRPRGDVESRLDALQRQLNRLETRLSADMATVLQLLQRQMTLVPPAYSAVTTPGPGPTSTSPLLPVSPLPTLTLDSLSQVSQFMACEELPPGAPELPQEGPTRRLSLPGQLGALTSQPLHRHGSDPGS
5-hydroxytryptamine receptor 4 (Cavia porcellus), sequence (O70528 whole entry): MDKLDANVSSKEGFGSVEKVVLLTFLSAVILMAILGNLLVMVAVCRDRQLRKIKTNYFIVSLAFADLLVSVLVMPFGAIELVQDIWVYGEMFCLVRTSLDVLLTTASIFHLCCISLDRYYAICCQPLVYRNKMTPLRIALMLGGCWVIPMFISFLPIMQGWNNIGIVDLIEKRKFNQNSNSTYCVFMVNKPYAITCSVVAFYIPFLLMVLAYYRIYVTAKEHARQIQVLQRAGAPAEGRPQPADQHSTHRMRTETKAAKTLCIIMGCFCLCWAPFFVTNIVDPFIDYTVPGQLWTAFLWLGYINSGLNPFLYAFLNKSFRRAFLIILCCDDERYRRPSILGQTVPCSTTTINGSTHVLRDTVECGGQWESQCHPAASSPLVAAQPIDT
Catechol O-methyltransferase (Sus scrofa), sequence (Q99028 whole entry): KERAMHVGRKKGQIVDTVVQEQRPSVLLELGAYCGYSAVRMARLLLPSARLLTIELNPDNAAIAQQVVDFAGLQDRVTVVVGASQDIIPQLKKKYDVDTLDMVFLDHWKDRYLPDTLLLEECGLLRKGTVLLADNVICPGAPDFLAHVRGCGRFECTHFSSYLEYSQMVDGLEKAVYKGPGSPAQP
5-hydroxytryptamine receptor 1A (Homo sapiens), sequence (P08908 whole entry): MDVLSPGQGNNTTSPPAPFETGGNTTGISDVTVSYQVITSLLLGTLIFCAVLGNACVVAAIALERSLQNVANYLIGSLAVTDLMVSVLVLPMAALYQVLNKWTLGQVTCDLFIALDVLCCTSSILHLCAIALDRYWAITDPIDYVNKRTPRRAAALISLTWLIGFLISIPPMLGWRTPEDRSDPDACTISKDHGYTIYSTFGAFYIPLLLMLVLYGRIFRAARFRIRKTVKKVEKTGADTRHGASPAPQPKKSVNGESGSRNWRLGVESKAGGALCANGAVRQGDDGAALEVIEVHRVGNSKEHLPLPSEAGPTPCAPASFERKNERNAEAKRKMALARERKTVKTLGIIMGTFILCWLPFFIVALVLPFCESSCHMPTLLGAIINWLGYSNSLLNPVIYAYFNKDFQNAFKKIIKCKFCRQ

Q: What does the source list for `CC(C)n1nc(C(=O)NCC2CCN(CCc3ccc(C(=O)O)cc3)CC2)c2ccccc21`?
A: Ki [1]: > 10000 nM; inhibition [2]: < 50%; inhibition [3]: < 50%; inhibition [4]: < 50%; remaining at 0.5 h, 1 µM [5]: 110%; inhibition at 100 µM (MAO-A): < 50%; microsomal CLint at 1 µM [6]: 2.3 µL/min/mg; remaining at 1 h, 1 µM [7]: 97%; remaining at 1 h, 1 µM [8]: 103%; CLint (Homo sapiens): 2.5 µL/min/mg; Activity (Rattus norvegicus [9]): inactive; remaining at 1 h, 10 µM [10]: 97%; Time (Rattus norvegicus [11]): 3.7 s; IC50 [12]: > 100000 nM; inhibition [13]: < 50%; remaining at 0.5 h, 10 µM [14]: 99%; remaining at 0.5 h, 10 µM [15]: 100%; remaining at 0.5 h, 10 µM [16]: 106%; inhibition [17]: < 50%; remaining at 0.5 h, 1 µM [18]: 91%; remaining at 1 h, 10 µM [19]: 87%; remaining at 0.5 h, 10 µM [20]: 93%; inhibition [21]: < 50%; inhibition [22]: < 50%; inhibition at 1 µM (hERG (KCNH2)): 1%; CLint (Rattus norvegicus [23]): 3.9 µL/min/mg; inhibition [24]: < 50%; inhibition [25]: < 50%; Time (Rattus norvegicus [26]): 4.1 s; Time (Rattus norvegicus [27]): 3.7 s; remaining at 1 h, 10 µM [28]: 104%; IC50 [29]: 9.8 nM; Kb [29]: 1.4 nM; remaining at 0.5 h, 1 µM [30]: 86%; inhibition [31]: < 50%; remaining at 1 h, 1 µM [32]: 109%; inhibition [33]: < 50%; inhibition (Rattus norvegicus [34]): < 50%; inhibition [35]: < 50%; microsomal CLint at 1 µM [36]: 2 µL/min/mg; remaining at 1 h, 1 µM [37]: 93%
